Measured values reported in PubChem BioAssay.
Results filed as inconclusive are left out.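 Rule for the calls, unless noted: active = cell viability at or below a set limit in both duplicate runs, the limit being the all-compound median minus 4 SD (cut at about 23% in these data, passing the limit was not always enough); inconclusive = no clear call, values can overlap the other calls; inactive = the rest.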

Experiments:
[1] = S. cerevisiae growth inhibition in permissive medium (OD615), pilot counter-assay for S. cerevisiae lifespan shortening project, permissive growth control (AID 705;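 active = growth inhibition above 25% in both replicates, a cutoff set 3 SD above the mean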); settings: OD615, 24 h, at 10 µM, hits give high values
Method in brief: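 assay system = Saccharomyces cerevisiae strain carrying genetically modified DeaD replicative-lifespan system | medium = SC raffinose/galactose permissive medium | dosing = 10 µM single dose, 0.25% DMSO | schedule = 24 h compound exposure at 30 °C after 4 h pre-growth | measured by = OD at 615 nm | read-out basis = growth inhibition from lowered OD615 after 24 h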

[2] = S. cerevisiae growth inhibition in restrictive medium, OD615, pilot screen, restrictive growth control, yeast lifespan reduction project (AID 706;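 active = growth inhibition above a set limit, 3 SD over mean compound inhibition, in both replicates, cut at about 43% in these data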;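 note: modified DeaD lifespan yeast strain shifted to restrictive glucose medium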); settings: OD615, 48 h, at 10 µM, hits give high values
Method in brief: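 Buffer or medium: CSMM-D glucose medium. Material: genetically modified Saccharomyces cerevisiae, DeaD replicative lifespan assay strain. Times: 48 h compound exposure at 30 °C. Measured by: optical density at 615 nm.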

[3] = doxorubicin toxicity protection in MRP-1 cells – H69AR cells, CellTiter-Glo, duplicate, MRP-1 activator project, pilot screen (AID 807;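 active = viability increase at or above a cutoff of the median across tested compounds plus 3 SD, cut at about 8.5% in these data, passing the limit was not always enough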;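 note: compound pretreatment 18-22 h then 72 h combined with doxorubicin; 0% = doxorubicin alone and 100% = vehicle without doxorubicin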); settings: H69AR viability with doxorubicin, CellTiter-Glo luminescence; at 10 µM; hits give high values
[4] = viability of HCT116 without oncogenic beta-catenin – human colon tumor cells, pilot screen (AID 823); settings: HCT116 beta-catenin knockout viability, CellTiter-Glo, 60 h; at 10 µM; hits give low values;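 note: 0% = wells killed by 20 µM Hyamine and 100% = untreated DMSO cell wells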
[5] = viability of PTEN-null HCT116 cells – cell-based, HCT116 clonal line, CellTiter-Glo, pilot screen (AID 824;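 active = viability at or below 27.92% in each of two runs, the all-compound median minus 4 SD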;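 note: 0% = 20 µM Hyamine control and 100% = vehicle cell control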); settings: HCT116 PTEN-deleted viability, 60 h, at 10 µM, hits give low values
[6] = RAM pathway blockade in budding yeast – dse1pr::URA3 reporter, 5-FOA selection, pilot screen (AID 869;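 active = inhibition over a set limit, the all-compound mean plus 3 SD, in both replicate runs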;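 note: 0% = DMSO wells with no growth and 100% = 10 µM 1-NA-PP1 with full growth; RAM network block rescues cells from 5-FOA so hits raise OD615 growth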); settings: S. cerevisiae dse1pr::URA3 5-FOA growth, OD615, 2 d; at 10 µM; hits give high values; strain carries analog-sensitive mutant Cbk1 kinase
[7] = RAM signaling pathway blockade in yeast – S. cerevisiae, Pdr1DBD-CYC8 efflux-inhibited sensitized strain, primary screen (AID 1298;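 active = RAM network inhibition above 8.4% in each of two replicates, 3 SD over the compound average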;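 note: 0% = DMSO untreated cells without growth and 100% = 10 µM 1-NA-PP1 full growth; higher means more yeast growth rescued from 5-FOA killing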); settings: S. cerevisiae cbk1-as DSE1-URA3 strain, 5-FOA growth OD615, 2 d; at 50 µM; hits give high values

Cn1c(=O)c2cc(S(=O)(=O)NC(C(=O)Nc3cccnc3)c3ccccc3)ccc2n(C)c1=O (stereo not drawn)
inactive: growth inhibition [1] -3.52% | growth inhibition [2] -1.8% | viability increase [3] -2.15% | viability [4] 99% | viability [5] 91.9% | inhibition [6] 1.96% | RAM network inhibition [7] 0.58%

Cc1ccc(C(C(=O)NC2CCCCC2)N2CCCC2)cc1 (stereo not drawn)
inactive: growth inhibition [1] -4.08% | growth inhibition [2] -8.76% | viability increase [3] -3.02% | viability [4] 88.9% | viability [5] 93% | inhibition [6] 0.835% | RAM network inhibition [7] 8.97%

Cc1ccc(-c2nnc3n2N=C(c2ccccc2)CS3)cc1
inactive: growth inhibition [1] -5.77% | growth inhibition [2] 6.07% | viability increase [3] -0.74% | viability [4] 97.7% | viability [5] 96.9% | inhibition [6] 3.56% | RAM network inhibition [7] 2.25%

Cc1ccc2c(c1)C(c1ccccc1)N(C(=O)c1ccc(Br)o1)CC(=O)N2 (stereo not drawn)
inactive: growth inhibition [1] -8.12% | growth inhibition [2] -8.66% | viability increase [3] -3.95% | viability [4] 76.4% | viability [5] 77.9% | inhibition [6] -0.275% | RAM network inhibition [7] 2.72%

Cc1ccc(N2C(=O)c3ccc(C(=O)N4CCN(c5ccccc5F)CC4)cc3C2=O)cc1
inactive: growth inhibition [1] -4.5% | growth inhibition [2] -2.21% | viability increase [3] -1.97% | viability [4] 90.5% | viability [5] 90% | inhibition [6] 1.33% | RAM network inhibition [7] 4.71%

O=S(=O)(NC1CCCCC1)c1ccc(Br)cc1
inactive: growth inhibition [1] 2.22% | growth inhibition [2] 1.47% | viability increase [3] -2.36% | viability [4] 89.3% | viability [5] 89.8% | inhibition [6] 0.065% | RAM network inhibition [7] 2.96%

CC(CCc1ccco1)NC(=O)c1cc2c(-c3ccccc3F)nn(C)c2s1 (stereo not drawn)
inactive: growth inhibition [1] -0.025% | growth inhibition [2] 5.7% | viability increase [3] 1.04% | viability [4] 83.3% | viability [5] 78.7% | inhibition [6] 1.15% | RAM network inhibition [7] -0.15%

CN1CCN(C(=O)c2ccccc2NC(=O)c2cccs2)CC1
inactive: growth inhibition [1] -11% | growth inhibition [2] -8.35% | viability increase [3] -2.33% | viability [4] 98.5% | viability [5] 91.7% | inhibition [6] 0.45% | RAM network inhibition [7] 2.03%

CCOc1cccc(NC(=O)c2ccc(S(=O)(=O)N(C)C)cc2)c1
inactive: growth inhibition [1] -7.19% | growth inhibition [2] -8.01% | viability increase [3] -2.48% | viability [4] 98.6% | viability [5] 92.4% | inhibition [6] 0.83% | RAM network inhibition [7] 6%

O=C(O)c1ccc(Cl)c2c1C1C=CCC1C(c1ccccn1)N2 (stereo not drawn)
inactive: growth inhibition [1] -7.86% | growth inhibition [2] 8.06% | viability increase [3] -2.57% | viability [4] 98.3% | viability [5] 94.6% | inhibition [6] 2.31% | RAM network inhibition [7] 1.25%

COc1ccccc1N1CCN(C(CNC(=O)C2CCCCC2)c2cccnc2)CC1 (stereo not drawn)
inactive: growth inhibition [1] -3.31% | growth inhibition [2] -3.02% | viability increase [3] 1.93% | viability [4] 90.1% | viability [5] 94.4% | inhibition [6] 0.775% | RAM network inhibition [7] 3.85%

Cc1sc2nc(CSc3nnc(Cc4cccs4)n3C3CCCCC3)[nH]c(=O)c2c1C
inactive: growth inhibition [1] 10.9% | growth inhibition [2] 27.6% | viability increase [3] 3.27% | viability [4] 92.8% | viability [5] 90% | inhibition [6] 3.25% | RAM network inhibition [7] 4.25%

O=C(O)CCC(=O)Nc1ccc(-c2nnc(-c3ccco3)o2)cc1
inactive: growth inhibition [1] -12.8% | growth inhibition [2] -4.63% | viability increase [3] -0.63% | viability [4] 102% | viability [5] 99.8% | inhibition [6] 1.61% | RAM network inhibition [7] 2.14%

Cc1nc2ccc(S(=O)(=O)NC(C(=O)N3CCC(C)CC3)C(C)C)cc2s1 (stereo not drawn)
inactive: growth inhibition [1] -13.4% | growth inhibition [2] -2.64% | viability increase [3] -2.02% | viability [4] 93.9% | viability [5] 89% | inhibition [6] 2.38% | RAM network inhibition [7] 2.55%

Cc1ccccc1-n1nc2c(c1NC(=O)c1cccc(F)c1)CS(=O)C2 (stereo not drawn)
inactive: growth inhibition [1] -8.75% | growth inhibition [2] 5.54% | viability increase [3] 0.96% | viability [4] 98.8% | viability [5] 98.5% | inhibition [6] 0.835% | RAM network inhibition [7] 7.75%

C=CCOc1ccc(/C=C/C(C)=N\O)cc1
inactive: growth inhibition [1] 3.48% | growth inhibition [2] 7.77% | viability increase [3] -3.27% | viability [4] 93.2% | viability [5] 96.3% | inhibition [6] 1.11% | RAM network inhibition [7] 9.15%

O=C(O)C1C2C=CC3(CN(C/C=C/c4ccccc4)C(=O)C13)O2 (stereo not drawn)
inactive: growth inhibition [1] -17.1% | growth inhibition [2] -3.43% | viability increase [3] -2.86% | viability [4] 94% | viability [5] 100% | inhibition [6] 1.28% | RAM network inhibition [7] 3.71%

CN(C(=O)c1ccccc1C(=O)c1ccccc1)C1CCS(=O)(=O)C1 (stereo not drawn)
inactive: growth inhibition [1] -8.28% | growth inhibition [2] 3.21% | viability increase [3] -1.54% | viability [4] 96.6% | viability [5] 95.4% | inhibition [6] -0.06% | RAM network inhibition [7] 1.85%

CCn1cc(S(=O)(=O)CC(=O)Nc2ccc3c(c2)OCCO3)c2ccccc21
inactive: growth inhibition [1] -12.1% | growth inhibition [2] -19.9% | viability increase [3] 0.14% | viability [4] 101% | viability [5] 95.3% | inhibition [6] 2.54% | RAM network inhibition [7] 9.35%

O=C(NC1CCCC1)C1c2ccccc2C(=O)N1CCCN1CCOCC1 (stereo not drawn)
inactive: growth inhibition [1] -2.13% | growth inhibition [2] -1.37% | viability increase [3] -1.72% | viability [4] 97.2% | viability [5] 98.4% | inhibition [6] 1.2% | RAM network inhibition [7] 1.51%

CC1CCc2nn(CC(=O)NCCC3=CCCCC3)cc2C1 (stereo not drawn)
inactive: growth inhibition [1] 4.45% | growth inhibition [2] -4.16% | viability increase [3] -1.4% | viability [4] 101% | viability [5] 94.5% | inhibition [6] 0.595% | RAM network inhibition [7] 0.3%

O=C1CCC(=O)N1c1ccc(CSc2nnnn2C2CCCCC2)cc1
inactive: growth inhibition [1] -0.7% | growth inhibition [2] 4.66% | viability increase [3] 0.3% | viability [4] 103% | viability [5] 97.6% | inhibition [6] -0.145% | RAM network inhibition [7] 1.92%

CCOC(=O)c1ccc(N2C(=O)C3CC=C(C)CC3C2=O)cc1 (stereo not drawn)
inactive: growth inhibition [1] -9.14% | growth inhibition [2] -14.8% | viability increase [3] -0.33% | viability [4] 97.1% | viability [5] 91.8% | inhibition [6] 1.07% | RAM network inhibition [7] 1.75%

Nc1nc(SCC(=O)N2CCCc3ccccc32)n(-c2ccccc2)n1
inactive: growth inhibition [1] -4.37% | growth inhibition [2] 0.05% | viability increase [3] -4.68% | viability [4] 108% | viability [5] 99.3% | inhibition [6] 2.67% | RAM network inhibition [7] 6.67%
